Data: ChEMBL document CHEMBL1629439, “High-throughput identification of antibacterials against methicillin-resistant Staphylococcus aureus (MRSA) and the transglycosylase” (Bioorg Med Chem, 2010)
Values after ≈ are worked out from the molar mass of the structure shown.

Assays:
Staphylococcus aureus [1] = assay: Antimicrobial activity against oxacillin- and methicillin-resistant Staphylococcus aureus isolate Sa-OXA-R2 after 18 to 24 hrs by alamar blue assay; format: functional
Outline: (§1)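 Broth microdilution per NCCLS standard, Mueller-Hinton broth, 8-point twofold dilutions; exponentially growing cells at 5 10^5 cells/ml with compound, 18–24 h at 37 C; 20% Alamar blue added, fluorescence read; MIC90 taken as lowest concentration preventing at least 90% growth.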

Bacillus subtilis = assay: Antimicrobial activity against Bacillus subtilis ATCC 23857 after 18 to 24 hrs by alamar blue assay; format: functional
Outline: (§2)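 Broth microdilution per NCCLS in Mueller-Hinton broth, 8-point twofold dilutions, 384-well format. Exponential-phase cells at 5 × 10^5 cells/ml incubated with compound 18–24 h at 37 °C, then 20% Alamar blue added and fluorescence read. MIC90 taken as the lowest concentration preventing at least 90% bacterial growth.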

Escherichia coli = assay: Antimicrobial activity against Escherichia coli ATCC […] after 18 to 24 hrs by alamar blue assay; format: functional; settings: Escherichia coli; read-out: MIC; outline: as §2
Pseudomonas aeruginosa = assay: Antimicrobial activity against Pseudomonas aeruginosa ATCC 25619 after 18 to 24 hrs by alamar blue assay; format: functional; settings: Pseudomonas aeruginosa, ATCC 25619; read-out: MIC; outline: as §2
Acinetobacter baumannii = assay: Antimicrobial activity against Acinetobacter baumannii ATCC 49139 after 18 to 24 hrs by alamar blue assay; format: functional; settings: Acinetobacter baumannii, ATCC 49139; read-out: MIC; outline: as §2
[2] = test system: Stenotrophomonas maltophilia; assay: Antimicrobial activity against Stenotrophomonas maltophilia ATCC 13637 after 18 to 24 hrs by alamar blue assay; format: functional; settings: Stenotrophomonas maltophilia, ATCC 13637; read-out: MIC; outline: as §2
Serratia marcescens = assay: Antimicrobial activity against Serratia marcescens ATCC 14756 after 18 to 24 hrs by alamar blue assay; format: functional; settings: Serratia marcescens, ATCC 14756; read-out: MIC; outline: as §2
[3] = test system: Mycolicibacterium smegmatis; assay: Antimicrobial activity against Mycobacterium smegmatis BCRC 11565 after 18 to 24 hrs by alamar blue assay; format: functional; settings: Mycolicibacterium smegmatis, BCRC 11565; read-out: MIC; outline: as §2
Staphylococcus aureus [4] = assay: Antimicrobial activity against methicillin-resistant Staphylococcus aureus isolate NTUH4722 after 18 to 24 hrs by alamar blue assay; format: functional; outline: as §1
Staphylococcus aureus [5] = assay: Antimicrobial activity against methicillin-resistant Staphylococcus aureus ATCC 33592 after 18 to 24 hrs by alamar blue assay; format: functional; settings: Staphylococcus aureus, ATCC 33592; read-out: MIC; outline: as §1
Staphylococcus aureus [6] = assay: Antimicrobial activity against Staphylococcus aureus ATCC 29213 after 18 to 24 hrs by alamar blue assay

SMILES | MIC (Staphylococcus aureus [1]) | MIC (Bacillus subtilis) | MIC (Escherichia coli) | MIC (Pseudomonas aeruginosa) | MIC (Acinetobacter baumannii) | MIC [2] | MIC (Serratia marcescens) | MIC [3] | MIC (Staphylococcus aureus [4]) | MIC (Staphylococcus aureus [5]) | MIC (Staphylococcus aureus [6])
CCCC(NC(=O)Cc1c(C)c2cc3c(-c4ccc(Cl)cc4)coc3c(C)c2oc1=O)C(=O)O (stereo not given) | 1.25 µg/mL (≈ 2.59 µM) | > 64 µg/mL | > 256 µg/mL | > 256 µg/mL | > 256 µg/mL | > 256 µg/mL | > 256 µg/mL | 1 µg/mL (≈ 2.07 µM) | 2.5 µg/mL (≈ 5.19 µM) | 2.5 µg/mL (≈ 5.19 µM) | 1.25 µg/mL (≈ 2.59 µM)
CCOc1ccccc1N(C)S(=O)(=O)c1ccc2c(c1)NC(=O)C(C)S2 (stereo not given) | > 64 µg/mL | < 0.03 µg/mL | > 256 µg/mL | > 256 µg/mL | > 256 µg/mL | > 256 µg/mL | > 256 µg/mL | > 64 µg/mL | 8 µg/mL (≈ 20.4 µM) | 8 µg/mL (≈ 20.4 µM) | 4 µg/mL (≈ 10.2 µM)
CC1=CC(NC(=O)C(C)Oc2ccccc2)N(c2nc(C)c(C)c(O)n2)N1 (stereo not given) | 1 µg/mL (≈ 2.71 µM) | 0.25 µg/mL (≈ 0.677 µM) | > 256 µg/mL | > 256 µg/mL | > 256 µg/mL | > 256 µg/mL | > 256 µg/mL | 0.25 µg/mL (≈ 0.677 µM) | 1 µg/mL (≈ 2.71 µM) | 0.25 µg/mL (≈ 0.677 µM) | 1 µg/mL (≈ 2.71 µM)
CCc1ccccc1NS(=O)(=O)c1ccc2c(c1)NC(=O)C(C)S2 (stereo not given) | 1 µg/mL (≈ 2.76 µM) | < 0.03 µg/mL | > 256 µg/mL | > 256 µg/mL | > 256 µg/mL | > 256 µg/mL | > 256 µg/mL | > 64 µg/mL | 32 µg/mL (≈ 88.3 µM) | 1 µg/mL (≈ 2.76 µM) | 0.5 µg/mL (≈ 1.38 µM)
O=C1c2ccc([N+](=O)[O-])c3c([N+](=O)[O-])ccc(c23)C(=O)N1c1ccccc1 | 1.25 µg/mL (≈ 3.44 µM) | 4 µg/mL (≈ 11 µM) | > 256 µg/mL | > 256 µg/mL | > 256 µg/mL | > 256 µg/mL | > 256 µg/mL | 4 µg/mL (≈ 11 µM) | 1.25 µg/mL (≈ 3.44 µM) | 2.5 µg/mL (≈ 6.88 µM) | 2.5 µg/mL (≈ 6.88 µM)
Cc1c(CC(=O)N2CCC[C@H]2C(=O)O)c(=O)oc2c(C)c3occ(-c4ccc(Cl)cc4)c3cc12 | 0.6 µg/mL (≈ 1.25 µM) | > 64 µg/mL | > 256 µg/mL | > 256 µg/mL | > 256 µg/mL | > 256 µg/mL | > 256 µg/mL | 1 µg/mL (≈ 2.08 µM) | 0.3 µg/mL (≈ 0.625 µM) | 0.3 µg/mL (≈ 0.625 µM) | 0.3 µg/mL (≈ 0.625 µM)
CCc1c(C)nc(N2NC(C)=CC2NC(=O)c2ccccc2I)nc1O (stereo not given) | 0.5 µg/mL (≈ 1.07 µM) | 0.25 µg/mL (≈ 0.537 µM) | > 256 µg/mL | > 256 µg/mL | > 256 µg/mL | > 256 µg/mL | > 256 µg/mL | 0.25 µg/mL (≈ 0.537 µM) | 0.5 µg/mL (≈ 1.07 µM) | 1 µg/mL (≈ 2.15 µM) | 0.5 µg/mL (≈ 1.07 µM)
CNC(=O)c1ccsc1NC(=O)c1ccc([N+](=O)[O-])o1 | 0.5 µg/mL (≈ 1.69 µM) | 0.06 µg/mL (≈ 0.203 µM) | 256 µg/mL (≈ 867 µM) | 128 µg/mL (≈ 433 µM) | 12 µg/mL (≈ 40.6 µM) | 32 µg/mL (≈ 108 µM) | 32 µg/mL (≈ 108 µM) | 0.5 µg/mL (≈ 1.69 µM) | 0.5 µg/mL (≈ 1.69 µM) | 0.5 µg/mL (≈ 1.69 µM) | 2 µg/mL (≈ 6.77 µM)
O=C1c2cc([N+](=O)[O-])cc3cc([N+](=O)[O-])cc(c23)C(=O)N1Nc1ccc(Cl)cc1 | 2.5 µg/mL (≈ 6.06 µM) | 4 µg/mL (≈ 9.69 µM) | > 256 µg/mL | > 256 µg/mL | > 256 µg/mL | > 256 µg/mL | > 256 µg/mL | 4 µg/mL (≈ 9.69 µM) | 2.5 µg/mL (≈ 6.06 µM) | 2.5 µg/mL (≈ 6.06 µM) | 2.5 µg/mL (≈ 6.06 µM)
O=C(Nc1cccc(C2=Nc3ccccc3C2)c1)c1ccc([N+](=O)[O-])o1 | 0.5 µg/mL (≈ 1.44 µM) | 0.06 µg/mL (≈ 0.173 µM) | 256 µg/mL (≈ 737 µM) | 128 µg/mL (≈ 369 µM) | 12 µg/mL (≈ 34.5 µM) | 32 µg/mL (≈ 92.1 µM) | 32 µg/mL (≈ 92.1 µM) | 0.5 µg/mL (≈ 1.44 µM) | 0.5 µg/mL (≈ 1.44 µM) | 0.25 µg/mL (≈ 0.72 µM) | 0.5 µg/mL (≈ 1.44 µM)
